Paper PMC12254776 (Acta Pharmaceutica Sinica. B, 2025)

Tests used:
[1] = test system: RM-1 cells; assay: MTT cytotoxicity assay against RM-1 cells; type: cell-based, mouse; details: for effect of GSP on the sensitivity of cells to the drug: GSP at an ineffective concentration of 0.5 μmol/L
Procedure, shortened: (§1)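 Cells were seeded at 2 × 10³ per well and grown for 12 h at 37 ℃, 5% CO₂. RM-1, 4T1 and L02 were kept in RPMI 1640 with 10% FBS; 3T3 in DMEM/F-12 with 10% FBS. […] MTT (5 mg/mL stock) was added for 4 h, formazan was dissolved in DMSO, and absorbance was read at 492 nm.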

[2] = test system: 3T3 cells; assay: MTT cytotoxicity assay against 3T3 cells; type: cell-based, mouse
Procedure, shortened: as §1

[3] = test system: L02 cells; assay: MTT cytotoxicity assay against L02 cells; type: cell-based, human
Procedure, shortened: as §1

[4] = test system: RM-1 cells; assay: Live/dead cell co-staining; type: cell-based, mouse; details: 100 nmol/L CTX equivalent and/or 300 nmol/L GSP equivalent, 24 h
Procedure, shortened: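 RM-1 cells were seeded on coverslips at 5 × 10⁴ cells/well and grown for 12 h. […] Cells were stained with Calcein-AM (live) and PI (dead) for 30 min and imaged by confocal microscopy. Untreated cells were the control.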

[5] = test system: RM-1 cells; assay: Mitochondrial membrane potential assay; type: cell-based, mouse; details: green = low potential
Procedure, shortened: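 Cells were stained with JC-1 working solution at 37 ℃ for 20 min, washed twice in cold JC-1 buffer and imaged by confocal microscopy (red aggregates, green monomers). Depolarization was quantified in ImageJ. For flow cytometry, cells seeded at 5 × 10⁴/well were trypsinised before staining. Untreated cells were the control.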

[6] = test system: RM-1 prostate tumor; assay: In vivo antitumor efficacy, RM-1 prostate tumor-bearing C57BL/6 mice; parameters: species or system mouse; details: 4 mg/kg CTX equivalent and/or 7.5 mg/kg GSP equivalent, i.v., every three days, three injections
[7] = test system: testosterone; assay: Serum testosterone; type: in vivo, mouse; details: 4 mg/kg CTX equivalent and/or 7.5 mg/kg GSP equivalent, three injections
[8] = test system: RM-1 prostate tumor; assay: GSP-rendered ultra-low-dose chemotherapeutic window in vivo; parameters: species or system mouse; details: five injections
Procedure, shortened: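 Male C57BL/6 mice were given 5 × 10⁶ RM-1 cells in 100 μL PBS subcutaneously in the right rear flank. […] Dosing was i.v. every other day, five injections. Tumor volume and body weight were recorded daily. Blood was taken one day after the last dose; organs were taken for H&E.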

[9] = test system: 4T1 cells; assay: MTT cytotoxicity assay against 4T1 cells; type: cell-based, mouse; details: 48 h
Procedure, shortened: as §1

[10] = test system: Bcl-2; assay: Western blotting of Bcl-2 in RM-1 cells; type: cell-based, mouse; details: 10 nmol/L CTX equivalent and/or 30 nmol/L GSP equivalent, 40 h
[11] = 14.9 mg/kg GSP equivalent, i.v.

CO[C@H]1C(=O)[C@]2(C)[C@@H](OC)C[C@H]3OC[C@@]3(OC(C)=O)[C@H]2[C@H](OC(=O)c2ccccc2)[C@]2(O)C[C@H](OC(=O)[C@H](O)[C@@H](NC(=O)OC(C)(C)C)c3ccccc3)C(C)=C1C2(C)C [CTX, Cabazitaxel]
reduction in IC50 values in the presence of GSP ([1]; 0.5 μmol/L GSP): ≥ 100 fold
effect of GSP on the sensitivity of cells to the drug [1]: dramatically augmented
effect of GSP on the cytotoxicity of the drug ([2]; 500 nmol/L GSP): little effect
effect of GSP on the cytotoxicity of the drug ([3]; 500 nmol/L GSP): little effect
cell death in live/dead staining [4]: only a small portion of cells
mitochondrial membrane potential change (JC-1 fluorescence, in words) [5]: green fluorescence signals were significantly enhanced
antitumor activity (tumor growth) [6]: moderate antitumor activity
serum testosterone [7]: no change in serum testosterone
body weight ([8]; CTX dose gradient 1–8 mg/kg): dramatic weight loss
hepatorenal function indicators and whole blood indexes ([8]; CTX dose gradient 1–8 mg/kg): abnormalities in hepatorenal function indicators and pancytopenia
toxicity (weight loss, death) ([8]; high doses 4, 6 and 8 mg/kg CTX equivalent, i.v.): serious toxic side effects
anti-tumor effects ([8]; low doses 1 and 2 mg/kg CTX equivalent, i.v.): negligible anti-tumor effects

N.N.[Cl][Pt][Cl] [DDP, cisplatin]
effect of GSP on the sensitivity of cells to the drug [1]: dramatically augmented

COc1cccc2c1C(=O)c1c(O)c3c(c(O)c1C2=O)C[C@@](O)(C(=O)CO)C[C@@H]3O[C@H]1C[C@H](N)[C@H](O)[C@H](C)O1 [DOX, doxorubicin]
effect of GSP on the sensitivity of cells to the drug [1]: dramatically augmented

CC(=O)O[C@@]12CO[C@@H]1C[C@H](O)[C@@]1(C)C(=O)[C@H](O)C3=C(C)[C@@H](OC(=O)[C@H](O)[C@@H](NC(=O)OC(C)(C)C)c4ccccc4)C[C@@](O)([C@@H](OC(=O)c4ccccc4)[C@H]21)C3(C)C [DTX, docetaxel]
effect of GSP on the sensitivity of cells to the drug [1]: dramatically augmented

Nc1ccn([C@@H]2O[C@H](CO)[C@@H](O)C2(F)F)c(=O)n1 [GEM, gemcitabine]
effect of GSP on the sensitivity of cells to the drug [1]: dramatically augmented

Cc1cc2c(C(C)C)c(O)c(O)c(C=O)c2c(O)c1-c1c(C)cc2c(C(C)C)c(O)c(O)c(C=O)c2c1O [GSP, Gossypol]
cytotoxicity (in words) ([1]; MTT, 48 h): almost no cytotoxicity
cytotoxicity (in words) [9]: almost no cytotoxicity
cytotoxicity (in words) ([2]; MTT, 48 h): almost no cytotoxicity
cytotoxicity (in words) ([3]; MTT, 48 h): almost no cytotoxicity
cell death in live/dead staining [4]: only a small portion of cells
expression of Bcl-2 protein [10]: significantly down-regulated the expression of Bcl-2
mitochondrial membrane potential change (JC-1 fluorescence, in words) [5]: negligible impact
antitumor activity (tumor growth) [6]: moderate antitumor activity
antitumor effects [8, 11]: moderate antitumor effects
body weight of tumor-bearing mice [8, 11]: decreased significantly
liver tissue sections (H&E) [8, 11]: some degree of liver injury

O=C1[O][Pt]2([NH][C@@H]3CCCC[C@H]3[NH]2)[O]C1=O [OXP, oxaliplatin]
effect of GSP on the sensitivity of cells to the drug [1]: dramatically augmented
